This passage reports viability, differential viability (reversal) and inhibition results from PubChem BioAssay.

Active and inactive are the calls of the source.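 How the source made its calls, unless noted: active means viability at or below 10% of carrier control in both of two separate runs; inconclusive means viability at or below 10% in only one of the two runs; inactive means the rest.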

A word on the viability: it is a read-out of living cells in per cent, often relative to untreated cells. For orientation: inhibition means the drop in the measured response relative to a control, in per cent.

Experiment [1] is described as follows: reduced viability of SK-BR-3 breast cancer cells – cell-based, 24 h, human, pilot screen (AID 572).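 Further: compound exposure lasted between 18 and 24 h rather than exactly 24 h; 100% = carrier-treated control wells.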 As to conditions: SK-BR-3 viability, CellTiter-Glo luminescence, at 10 µM, stronger effect = lower value.
The nature of experiment [2]: HUVEC growth inhibition – cell-based, human, primary screen (AID 575;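 active means viability at or below 30% in both replicate assays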;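 further: 100% = median of untreated cell wells with 0.1% DMSO on each plate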). The conditions noted are these: HUVEC proliferation, CellTiter-Glo luminescence, 72 h; at 10 µM; stronger effect = lower value. Summed up: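 Test system – primary HUVEC, no more than 12 passages · Dosing – one dose, 10 µM final, 0.1% DMSO · Times – 72 h treatment at 37 °C · Measured by – ATP-based CellTiter-Glo luminescent read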
On the technique in general: In ATP-based viability assays light output follows the ATP content of the culture.

Experiment [3] in a line: H69AR cell proliferation blockers – human, duplicate replicates, primary screen (AID 580;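 active means viability at or under a set limit in both replicates, limit being median viability minus 3 SD, cut at about 48% in these data, passing the limit was not always enough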;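 further: 100% = mean luminescence of untreated wells and 0% = no signal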). The conditions noted are these: H69AR lung tumor cells viability, ATP luminescence, 72 h; at 10 µM; stronger effect = lower value.
Experiment [4] in a line: MRP1 drug-resistance reversers in H69AR cells – cell-based, doxorubicin co-treatment, pilot screen (AID 601;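 active means viability loss from added drug above about 55%, and viability with drug at most 40%, in both replicates, limit read from the data, passing the limit was not always enough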). As to conditions: CellTiter-Glo, 72 h, at 10 µM; for differential viability (reversal): stronger effect = higher value.
Experiment [5] in a line: yeast transport mutant growth inhibition pilot in 384-well plates, post-Golgi transport modulator project (AID 636; in the data active means inhibition above about 31%). As to conditions: absorbance 615 nm, about 18 h, stronger effect = higher value.
Experiment [6] in a line: growth suppression of yeast trafficking mutant, preliminary HTS, modulators of trafficking downstream of Golgi apparatus project, 1536-format plate, OD 615 nm (AID 637; in the data active means inhibition above about 30%). As to conditions: yeast transport mutant growth, absorbance 615 nm, 18 h; stronger effect = higher value.
Setting [7] is: H69AR cells + 2 uM doxorubicin, measured here: viability with 2 uM doxorubicin, stronger effect = lower value.
Where [8] appears, read: H69AR cells, compound alone cytotoxicity.

Turning to `CCCCOc1ccc(S(=O)(=O)n2c(C)nc3ccccc32)cc1`, the viability in experiment [1] was 138% (inactive); in experiment [2], 53.2% (inactive); in experiment [3] it was 87.1% (inactive); in experiment [4] (setting [7]), 94.8%; in experiment [4] (setting [8]), 87.1%. The differential viability (reversal) in experiment [4] (H69AR cells + 2 uM doxorubicin) was -7.77% (inactive). The inhibition is -3.38% (inactive) in experiment [5] and 1.33% (inactive) in experiment [6].
For `COc1ccc(S(=O)(=O)Nc2cc(C)on2)cc1OC`, the viability in experiment [1] was 80% (inactive); in experiment [2] it was 97.1% (inactive); in experiment [3], 105% (inactive); in experiment [4] (setting [7]), 104%; in experiment [4] (setting [8]) it was 105%. In experiment [4] (H69AR cells + 2 uM doxorubicin), the differential viability (reversal) is 1.57% (inactive). For the same compound, the inhibition in experiment [5] was -1.1% (inactive); in experiment [6], -5.81% (inactive).
With `CC1(C)C(c2cccs2)=[N+]([O-])C2(CCCCC/C2=N\O)N1O` (centres undefined), the viability in experiment [1] is 99% (inactive); in experiment [2], 101% (inactive); in experiment [3], 110% (inactive); in experiment [4] (setting [7]) it was 91.8%; in experiment [4] (setting [8]), 110%. Besides, the differential viability (reversal) in experiment [4] (H69AR cells + 2 uM doxorubicin) is 18.4% (inactive). In addition, the inhibition in experiment [5] is -7.95% (inactive); in experiment [6], -1.27% (inactive).
Consider `S=c1[nH]nc(Cc2ccccc2)n1Cc1ccco1`, for which the viability is 78% (inactive) in experiment [1]; 108% (inactive) in experiment [2]; 96.3% (inactive) in experiment [3]; 99.1% in experiment [4] (setting [7]); 96.3% in experiment [4] (setting [8]). The differential viability (reversal) in experiment [4] (H69AR cells + 2 uM doxorubicin) is -2.76% (inactive). In addition, the inhibition was -1.64% (inactive) in experiment [5] and -6.94% (inactive) in experiment [6].
As for `O=C(NCCCN1CCCC1=O)c1cccnc1`, the viability is 135% (inactive) in experiment [1]; 113% (inactive) in experiment [2]; 89.2% (inactive) in experiment [3]; 88.7% in experiment [4] (setting [7]); 89.2% in experiment [4] (setting [8]). Moreover, the differential viability (reversal) in experiment [4] (H69AR cells + 2 uM doxorubicin) was 0.48% (inactive). The figures for the inhibition in experiment [5] and in experiment [6] were -4.25% (inactive) and 3.09% (inactive), respectively.
Consider `CCc1nnc(NC(=O)CSc2nnc(-c3cc4ccccc4cc3O)n2CC)s1`, for which the viability in experiment [1] is 84% (inactive); in experiment [2] it was 78.4% (inactive); in experiment [3], 90.1% (inactive); in experiment [4] (setting [7]) it was 89.1%; in experiment [4] (setting [8]) it was 90.1%. Besides, in experiment [4] (H69AR cells + 2 uM doxorubicin), the differential viability (reversal) is 1.08% (inactive). Also, the inhibition in experiment [5] is -1.95% (inactive); in experiment [6] it was -3.28% (inactive).
As for `Cn1nc(-c2ccc(N3CCCCC3)c(NC(=O)c3ccco3)c2)c2ccccc2c1=O`, the viability in experiment [1] was 107% (inactive); in experiment [2], 56.2% (inactive); in experiment [3], 32.3% (active); in experiment [4] (setting [7]), 20.8%; in experiment [4] (setting [8]), 32.3%. In addition, in experiment [4] (H69AR cells + 2 uM doxorubicin), the differential viability (reversal) was 11.6% (inactive). In addition, the figures for the inhibition in experiment [5] and in experiment [6] were 1.6% (inactive) and 4.35% (inactive), respectively.
On to `O=C(Nc1ccncc1)C1c2ccccc2Oc2ccccc21`, for which the viability is 121% (inactive) in experiment [1]; 100% (inactive) in experiment [2]; 92.3% (inactive) in experiment [3]; 101% in experiment [4] (setting [7]); 92.3% in experiment [4] (setting [8]). In addition, in experiment [4] (H69AR cells + 2 uM doxorubicin), the differential viability (reversal) is -8.33% (inactive). Besides, the results for the inhibition in experiment [5] and in experiment [6] were -2.3% (inactive) and 14.4% (inactive), respectively.
As to `COCCCN1C(=O)C(=O)/C(=C(/O)c2ccc(OC)cc2)C1c1ccc(O)c(OC)c1` (centres undefined), the viability in experiment [1] was 104% (inactive); in experiment [2] it was 109% (inactive); in experiment [3], 103% (inactive); in experiment [4] (setting [7]), 96.9%; in experiment [4] (setting [8]) it was 103%. Further, the differential viability (reversal) in experiment [4] (H69AR cells + 2 uM doxorubicin) was 6.55% (inactive). Besides, the inhibition in experiment [5] is -2.53% (inactive); in experiment [6] it was -1.45% (inactive).
Take `O=C(Nc1nc(-c2cccs2)cs1)c1cccc(S(=O)(=O)N2CCCCC2)c1`: the viability is 194% (inactive) in experiment [1]; 67.2% (inactive) in experiment [2]; 66.8% (inactive) in experiment [3]; 72.2% in experiment [4] (setting [7]); 66.8% in experiment [4] (setting [8]). In experiment [4] (H69AR cells + 2 uM doxorubicin), the differential viability (reversal) was -5.37% (inactive). The inhibition in experiment [5] was 3.9% (inactive); in experiment [6], 1.64% (inactive).
Turning to `O=C(c1cnc2sccn2c1=O)N1CCc2ccccc2C1`, the viability in experiment [1] is 95% (inactive); in experiment [2] it was 95.7% (inactive); in experiment [3], 104% (inactive); in experiment [4] (setting [7]) it was 96.2%; in experiment [4] (setting [8]) it was 104%. The differential viability (reversal) in experiment [4] (H69AR cells + 2 uM doxorubicin) was 7.95% (inactive). Besides, the inhibition is -2.8% (inactive) in experiment [5] and -4.36% (inactive) in experiment [6].
As to `CC(=O)OCC(=O)[C@@]1(OC(C)=O)[C@@H](C)C[C@H]2[C@@H]3C[C@H](F)C4=CC(=O)C=C[C@]4(C)[C@@]3(F)[C@@H](O)C[C@@]21C`, the viability in experiment [1] is 119% (inactive); in experiment [2], 102% (inactive); in experiment [3], 94.5% (inactive); in experiment [4] (setting [7]), 89.5%; in experiment [4] (setting [8]) it was 94.5%. The differential viability (reversal) in experiment [4] (H69AR cells + 2 uM doxorubicin) is 5.08% (inactive). Moreover, the figures for the inhibition in experiment [5] and in experiment [6] were -1.69% (inactive) and 7.33% (inactive), respectively.
Consider `Cc1nn(Cc2ccccc2)c2c1C(c1ccncc1)C(C#N)=C(N)O2` (centres undefined), for which the viability in experiment [1] is 96% (inactive); in experiment [2] it was 86% (inactive); in experiment [3] it was 85% (inactive); in experiment [4] (setting [7]) it was 87.7%; in experiment [4] (setting [8]) it was 85%. Moreover, the differential viability (reversal) in experiment [4] (H69AR cells + 2 uM doxorubicin) is -2.68% (inactive). Also, the inhibition was -4.8% (inactive) in experiment [5] and -3.27% (inactive) in experiment [6].
With `C#CCN(C)Cc1ccccc1`, the viability is 96% (inactive) in experiment [1]; 94.3% (inactive) in experiment [2]; 93.8% (inactive) in experiment [3]; 100% in experiment [4] (setting [7]); 93.8% in experiment [4] (setting [8]). Further, the differential viability (reversal) in experiment [4] (H69AR cells + 2 uM doxorubicin) is -6.42% (inactive). Further, the inhibition in experiment [5] is 0.26% (inactive); in experiment [6] it was -1.17% (inactive).
As for `CC(O)Cn1cnc2c1c(=O)n(C)c(=O)n2C` (centres undefined), the viability was 107% (inactive) in experiment [1]; 106% (inactive) in experiment [2]; 95.8% (inactive) in experiment [3]; 96.1% in experiment [4] (setting [7]); 95.8% in experiment [4] (setting [8]). For the same compound, in experiment [4] (H69AR cells + 2 uM doxorubicin), the differential viability (reversal) was -0.25% (inactive). In addition, the inhibition is -1.04% (inactive) in experiment [5] and 0.17% (inactive) in experiment [6].
Regarding `O=C(NCc1ccccc1)C1CCCN(S(=O)(=O)c2cccnc2)C1` (centres undefined), the viability in experiment [1] was 92% (inactive); in experiment [2], 95.5% (inactive); in experiment [3], 99% (inactive); in experiment [4] (setting [7]) it was 92.8%; in experiment [4] (setting [8]), 99%. In experiment [4] (H69AR cells + 2 uM doxorubicin), the differential viability (reversal) is 6.21% (inactive). Moreover, the inhibition is -4.66% (inactive) in experiment [5] and -3.81% (inactive) in experiment [6].
Take `Cc1nc(NC(=O)C23CCC(C)(C(=O)O2)C3(C)C)sc1C` (centres undefined): the viability was 133% (inactive) in experiment [1]; 107% (inactive) in experiment [2]; 99.2% (inactive) in experiment [3]; 85.4% in experiment [4] (setting [7]); 99.2% in experiment [4] (setting [8]). Also, the differential viability (reversal) in experiment [4] (H69AR cells + 2 uM doxorubicin) is 13.9% (inactive). The inhibition in experiment [5] was -2.99% (inactive); in experiment [6], 0.16% (inactive).
Take `OC(CCN1CCCCC1)(c1ccccc1)c1ccccc1`: the viability in experiment [1] was 95% (inactive); in experiment [2], 92.7% (inactive); in experiment [3], 84.1% (inactive); in experiment [4] (setting [7]), 83.7%; in experiment [4] (setting [8]) it was 84.1%. Besides, the differential viability (reversal) in experiment [4] (H69AR cells + 2 uM doxorubicin) is 0.38% (inactive). Besides, the inhibition in experiment [5] is -2.21% (inactive); in experiment [6] it was 0% (inactive).
